Hits are enriched below; roughly 2.3% of the tested compounds scored in any of these assays.
TRPC4 block = inhibitors of mouse TRPC4 channel, primary screen, Fluo4 calcium, HEK293 TRPC4beta/mu-opioid cells | Short transient receptor potential channel 4 (Mus musculus), Q9QUQ5 | DAMGO-evoked Fluo4 calcium flux; hits give low values | B-score at 10 µM | 300,000 compounds, 0.39% hits;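 active means B-score over 3 SD under the library average, no early fluorescence shift, positive overall ratio signal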
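Assay system: TRPC4beta/mu-opioid receptor HEK293 cell line; compound dosing: single concentration per test compound; detection: Fluo4 Ca2+ flux fluorescence; evaluation: per-well B score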
TRPC4 agonist = activators of mouse TRPC4 channel, primary screen, Fluo4 calcium, HEK293 TRPC4beta/mu-opioid cells; AID 2237, 2010; B-score at 10 µM; 310,000 compounds, 0.49% hits; Fluo4 calcium fluorescence; hits give high values;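 active means B-score above 5 SD of library B-scores, and initial fluorescence ratio not above library mean plus 5 SD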;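 further: positive B-score marks a calcium rise read as TRPC4 activation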
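Assay system – TRPC4beta and mu-opioid receptor HEK293 stable cells · Measured by – Fluo4 fluorescence, kinetic · Schedule – dye loading 45 min room temperature, 110 s kinetic read · Read-out – B-scored integrated calcium fluorescence ratio · Controls – buffer and maximal DAMGO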
TRPC4 potent = positive allosteric modulators of TRPC4, primary screen, cell-based, mouse TRPC4beta, HEK293 mu-opioid, Fluo-4 calcium; DAMGO EC20, Fluo-4 Ca2+ flux; hits give high values; B-score at 10 µM; 310,000 compounds, 0.42% hits; AID 2227, 2009;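 active means B-score of calcium response area above 5 SD of library B-scores, with initial fluorescence ratio within 5 SD of library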;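 further: B-score of integrated fluorescence ratio over time as area under calcium response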
TRPC6 act = mouse TRPC6 channel activators, primary screen, cell-based, HEK293, membrane potential dye | 310,000 compounds, 0.13% hits | AID 2550, 2010 | B-score at 10 µM | HEK293-TRPC6 membrane potential dye fluorescence; hits give high values;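 active means B-score of the integrated fluorescence ratio above library mean plus 3 SD, and starting fluorescence ratio within library mean plus 5 SD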;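 further: higher score means more depolarization so channel activation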
TRPC6 inh = mouse TRPC6 channel inhibitors, primary screen, cell-based, HEK293, membrane potential dye | B-score at 10 µM | 310,000 compounds, 1.1% hits | ACh-evoked depolarization; hits give low values | Short transient receptor potential channel 6 (Mus musculus), Q61143;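 active means B-score under library mean minus 3 SD, initial fluorescence not abnormally high, positive integrated signal ratio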;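 further: B-score derived from integrated fluorescence ratio over the kinetic read; more negative B-score means stronger inhibition of depolarization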
TRPC4 spec 2 = second selectivity test of TRPC6 inhibitors: effect on mouse TRPC4 | shares compounds with TRPC6 inh | HEK293 TRPC4/MOR, membrane potential dye fluorescence; channel activated by saturating DAMGO dose | inhibition, % at 10 µM | 920 compounds, 42% hits | AID 2776;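 active means compounds whose fluorescence signal differed from control wells by over 3 SD, either direction, in both duplicate plates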
TRPC4 spec = mouse TRPC4 modulation by TRPC6 hits, confirmation, selectivity assay for TRPC6 inhibitor project, cell-based, HEK293 TRPC4/mu-opioid, membrane potential dye; shares compounds with TRPC6 inh; membrane potential fluorescence; activity change, negative = inhibition, % at 10 µM; 920 compounds, 61% hits; AID 2777, 2010;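 active means rise or fall in signal beyond 3 SD of buffer-only wells in both replicate plates, either sign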;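 further: integrated kinetic ratio of fluorescence range over baseline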
HEK293 MPD ctr 2-1 = nonspecific membrane potential effects, parental HEK293, confirmation, counter-screen for TRPC6 inhibitor project, cell-based, second counter screen | shares compounds with TRPC6 inh | parental HEK293 membrane potential dye fluorescence; maximal acetylcholine challenge after compound addition | signal change vs control, % at 10 µM | 920 compounds, 31% hits | AID 2779, 2010;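 active means membrane potential signal moving either way by over 3 SD of the maximum-effect control, in both duplicate plates, meaning non-specific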
HEK293 MPD ctr-1 = membrane potential modulation in parental HEK293, confirmation, counter-screen for TRPC6 inhibitor project, cell-based | shares compounds with TRPC6 inh | parental HEK293 membrane potential dye fluorescence | AID 2780, 2010 | membrane potential signal change, % at 10 µM | 920 compounds, 60% hits;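 active means membrane potential signal shifting up or down by more than 3 SD of buffer-only wells, on both duplicate plates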
HEK293 MPD ctr-2 = parental HEK293 membrane potential modulation, confirmation, counter-screen for TRPC6 modulator project, cell-based; AID 488924, 2010; shares compounds with TRPC6 inh; membrane potential dye fluorescence; 2,400 compounds, 51% hits; membrane potential signal change, % at 10 µM;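 active means membrane potential signal moves up or down beyond 5 SD from buffer-only wells, on both duplicate plates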
HEK293 MPD ctr 2-2 = second check of TRPC6 modulator effects in parental HEK293 cells; shares compounds with TRPC6 inh; membrane potential dye fluorescence; after compound, maximal acetylcholine stimulation; inhibition, % at 10 µM; 2,400 compounds, 14% hits; AID 488926;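 active means membrane potential signal drops by more than 5 SD from the mean control signal, in both duplicate plates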;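 further: plate controls were acetylcholine ECmax control wells for no effect and buffer only wells for full effect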
TRPC4 ctr mod = TRPC4 modulation by TRPC6 hit compounds, confirmation, selectivity assay for TRPC6 modulator project, cell-based, HEK293 TRPC4/mu-opioid, membrane potential dye, mouse; shares compounds with TRPC6 inh; membrane potential fluorescence; percent change from control (negative = decrease, positive = increase), % at 10 µM; 2,400 compounds, 69% hits; AID 488927, 2010;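 active means membrane potential signal moved up or down beyond 5 SD of buffer control wells, in both duplicate plates, actives on both sides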;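 further: plate controls were assay buffer wells for no effect and DAMGO maximal-effect wells for full effect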
TRPC4/MOR inh 2 = second check of whether TRPC6 modulators also affect mouse TRPC4. shares compounds with TRPC6 inh. HEK293 TRPC4/mu-opioid, membrane potential dye fluorescence; stimulated with maximal-effect DAMGO. inhibition, % at 10 µM. 2,400 compounds, 55% hits. AID 488928;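 active means drop in membrane potential signal beyond 5 SD of the control wells in both duplicate plates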;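 further: TRPC4 counter screen for TRPC6 hits run under conditions tuned for TRPC6 not TRPC4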
TRPC6 inh conf = mouse TRPC6 channel inhibitors, confirmation, HEK293 cells, membrane potential dye, duplicate; shares compounds with TRPC6 inh; ACh-evoked depolarization; inhibition, % at 10 µM; 3,300 compounds, 43% hits; AID 488960, 2010;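 active means fluorescence ratio falls more than 5 SD below the full-stimulation control mean, in both duplicate runs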;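 further: integrated fluorescence ratio of peak minus minimum over baseline after agonist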
TRPC6 act confirm = mouse TRPC6 channel activators, confirmation, HEK293 cells, membrane potential dye, duplicate; activation, % at 10 µM; HEK293-TRPC6 membrane potential dye fluorescence, FDSS; 2,800 compounds, 11% hits; shares compounds with TRPC6 inh;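 active means ratio signal rise beyond 5 SD above unstimulated control wells' mean, seen in both duplicate runs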;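 further: plate controls were buffer EC0 wells for no effect and acetylcholine ECmax response for full effect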
The depositor's hits bear a star; i = inactive; / = no result given; + = active, no number.

SMILES | TRPC4 block | TRPC4 agonist | TRPC4 potent | TRPC6 act | TRPC6 inh | HEK293 MPD ctr-2 | HEK293 MPD ctr 2-2 | TRPC4 ctr mod | TRPC4/MOR inh 2 | TRPC6 inh conf | TRPC6 act confirm | others
Cc1ccc(S(=O)(=O)N(CC(=O)N2CCOCC2)c2ccccc2F)cc1 | i | i | i | i | i | / | / | / | / | / | /
Cc1cc(C)cc(NC(=O)CCNS(=O)(=O)c2cc(Br)cnc2N)c1 | i | i | i | i | i | / | / | / | / | / | /
O=C(Cc1ccc(Cl)cc1)NCC(=O)N1CCCCCC1 | i | i | i | i | i | / | / | / | / | / | /
CCOC(=O)c1cc(S(=O)(=O)NC2CCC(C)CC2)cn1C (stereo not drawn) | i | i | i | i | i | / | / | / | / | / | /
CC1Cc2ccccc2N1C(=O)c1ccc(N2CCCC2)c([N+](=O)[O-])c1 (stereo not drawn) | i | i | i | i | i | / | / | / | / | / | /
COC(=O)c1ccc(/C=N/OCC(=O)NC2CCCCCCC2)cc1 | i | i | i | i | -9.1* | / | / | / | / | i | / | TRPC4 spec 2=i;TRPC4 spec=3.9%*;HEK293 MPD ctr 2-1=i;HEK293 MPD ctr-1=3.9%*
C=CCNC(=S)N1CCN(Cc2ccccc2)CC1 | i | i | i | i | i | / | / | / | / | / | /
COc1cccc(OC)c1OCCCc1c(C)n[nH]c1C | i | i | i | i | i | / | / | / | / | / | /
O=C(O)c1ccccc1C(=O)Nc1ccc(S(=O)(=O)Nc2ccc(F)cc2)cc1 | i | i | i | i | i | / | / | / | / | / | /
Cc1nc(S/C(=C/c2ccc(-c3ccc(Cl)cc3)o2)C(=O)O)n[nH]1 | i | i | i | i | i | / | / | / | / | / | /
Cc1cc(N2CCOCC2)ccc1/C=C\[N+](=O)[O-] | i | i | i | 15* | i | 260%* | i | 32%* | i | i | 79%*
COc1ccc(OC)c(CNc2ncc(-c3ccc(F)cc3)n2C)c1 | i | i | i | i | -5.3* | i | i | i | 68%* | 57%* | i
O=C(c1cc2nc(-c3ccco3)cc(C(F)(F)F)n2n1)N1CCN(Cc2ccccc2)CC1 | i | i | i | i | -6.7* | / | / | / | / | i | i | TRPC4 spec 2=i;TRPC4 spec=5.7%*;HEK293 MPD ctr 2-1=227%*;HEK293 MPD ctr-1=2.3%*
Cc1ccccc1CN1CCN(S(=O)(=O)c2cccs2)CC1 | i | i | i | i | i | / | / | / | / | / | /
CCOC(=O)c1c(C)n(-c2ccc(OC)cc2)c2ccc(O)c(CN(C)C)c12 | i | i | i | i | -8.8* | / | / | / | / | 60%* | i | TRPC4 spec 2=46%*;TRPC4 spec=-17%*;HEK293 MPD ctr 2-1=i;HEK293 MPD ctr-1=-286%*
Cc1c(C)n(Cc2ccccc2)c2ccc(C(=O)OCCN(C)C)cc12 | i | i | i | i | -6* | i | i | i | 72%* | 56%* | i
COc1ccc(S(=O)(=O)N2CCCCCC2)cc1C(=O)OCc1cccc(OC)c1OC | i | i | i | i | i | / | / | / | / | / | /
COc1ccccc1CNCC(=O)Nc1ccc(C#N)cc1 | i | i | i | i | i | / | / | / | / | / | /
CN(C)CCn1c(=O)n(Cc2ccccc2)c(=O)c2c3c(sc21)CCCCC3 | i | i | i | i | i | / | / | / | / | / | /
CCOc1ccc(Nc2nc(NCC3CCCO3)c3ccccc3n2)cc1 (stereo not drawn) | -5* | i | i | i | -9.6* | / | / | / | / | i | i | TRPC4 spec 2=56%*;TRPC4 spec=-17%*;HEK293 MPD ctr 2-1=i;HEK293 MPD ctr-1=-150%*
C/C(=N\Nc1nc2ccccc2[nH]1)c1ccc(C)o1 | i | i | i | i | -6* | -140%* | 60%* | -26%* | 80%* | 76%* | i
Cc1nn(-c2cc(C(F)(F)F)ccc2Cl)c2nc(C(F)(F)F)[nH]c(=O)c12 | i | i | i | i | i | / | / | / | / | / | /
CNc1nc(NCc2ccccc2)c2ccccc2n1 | -6* | i | i | i | -5.3* | -110%* | i | -26%* | 78%* | 54%* | i
COc1ccc(C(=O)C2CCCN(Cc3cccn3-c3ccccn3)C2)cc1F (stereo not drawn) | i | i | i | i | -12* | / | / | / | / | 107%* | i | TRPC4 spec 2=16%*;TRPC4 spec=i;HEK293 MPD ctr 2-1=21%*;HEK293 MPD ctr-1=-0.1%*

Assay outcomes from PubChem BioAssay.
